# Screens from PubChem.
# Only some compounds are listed: those with a hit (about 4.1% of all), similar ones and a draw of the others.
# hERG protect = hERG (human) protection from proarrhythmic block; CHO-hERG, FluxOR thallium flux, dofetilide IC70 present; activation (rescue from dofetilide block), less the hit threshold, % at 10 µM; 0.51% of 310,000 active; AID 1511;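 active = activation above the mean of controls blocked by dofetilide plus 5 SD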;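 note: thallium influx through hERG after potassium depolarization seen as dye fluorescence rise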
# KCC2 mod = modulators of human KCC2 chloride dependent transport | B-score of Tl+ flux slope (higher = more flux/activation; lower = inhibition) at 10 µM | 2.2% of 190,000 active | Q9H2X9 | KCC2 cells, thallium flux FluoZin-2 fluorescence;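 active = thallium flux slope and its plate-corrected score both differing from the plate sample mean at a set confidence after two filtering rounds, in either direction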;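 note: slope of fluorescence scaled to starting intensity during 10 to 20 s after thallium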
# KCNQ1 inh = blocks the human KCNQ1 potassium channel | P51787 | CHO-K1 KCNQ1, FluxOR thallium flux fluorescence; hits give high values | B-score at 10 µM | 1.3% of 310,000 active | AID 2642;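 active = compounds whose thallium flux B-score, printed positive for inhibition, exceeds three library SD while starting fluorescence stays within three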;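 note: channel opened by potassium depolarization with thallium stimulus after 20 min compound exposure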
# KCNK3 block = human KCNK3 channel inhibition, primary screen | O14649 | CHO-KCNK3 thallium flux, FluxOR fluorescence; hits give low values | B-score at 10 µM | 0.84% of 340,000 active | AID 602410;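 active = B-score under library mean minus 4 SD, starting fluorescence ratio at most library mean plus 5 SD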;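 note: more negative B-score means stronger inhibition of thallium flux through KCNK3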
# Target sequence (O14649 whole entry, looked up): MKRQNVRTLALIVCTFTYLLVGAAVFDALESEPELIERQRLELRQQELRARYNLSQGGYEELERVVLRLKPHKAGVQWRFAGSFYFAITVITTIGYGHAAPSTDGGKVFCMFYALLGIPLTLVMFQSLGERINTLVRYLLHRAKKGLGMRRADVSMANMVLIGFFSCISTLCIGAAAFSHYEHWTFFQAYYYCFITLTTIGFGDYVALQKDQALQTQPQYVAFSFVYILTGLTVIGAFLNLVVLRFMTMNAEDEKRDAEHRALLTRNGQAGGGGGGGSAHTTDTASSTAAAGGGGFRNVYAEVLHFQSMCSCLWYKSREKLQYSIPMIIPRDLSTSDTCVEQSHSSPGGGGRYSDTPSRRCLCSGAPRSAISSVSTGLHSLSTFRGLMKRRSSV
# KCNQ1 act = potentiators or activators of human KCNQ1 potassium channel | CHO-K1 KCNQ1, thallium flux FluxOR fluorescence; hits give high values | P51787 | 0.35% of 310,000 active | B-score at 10 µM;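 active = fluorescence ratio B-score, a plate-corrected score, at least three library SD, with initial intensity B-score within 5 SD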
#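 Assay system: CHO-K1 cells stably expressing KCNQ1; Medium: assay buffer with matched DMSO; Also added: K+/Tl+ depolarizing stimulus; Dosing: single dose; Timing: dye 90 min, compound 20 min, room temperature; Measured by: kinetic FluxOR thallium fluorescence, 10-s 1-Hz baseline, 110-s post-stimulus read; Read-out: peak-minus-minimum fluorescence over initial fluorescence, negative-control normalized, B-scored.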
# KCNK9 block = inhibitors of human KCNK9 two-pore domain potassium channel. Q9NPC2. HEK293 KCNK9, FluxOR thallium flux fluorescence; hits give low values. B-score at 10 µM. 1.2% of 310,000 active. AID 488922;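 active = ratio B-score over 3 SD below the library mean, with starting fluorescence within 5 SD of its mean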;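 note: negative B-score means less thallium flux so channel inhibition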
# Target sequence (Q9NPC2 whole entry, looked up, the tested form may be a part): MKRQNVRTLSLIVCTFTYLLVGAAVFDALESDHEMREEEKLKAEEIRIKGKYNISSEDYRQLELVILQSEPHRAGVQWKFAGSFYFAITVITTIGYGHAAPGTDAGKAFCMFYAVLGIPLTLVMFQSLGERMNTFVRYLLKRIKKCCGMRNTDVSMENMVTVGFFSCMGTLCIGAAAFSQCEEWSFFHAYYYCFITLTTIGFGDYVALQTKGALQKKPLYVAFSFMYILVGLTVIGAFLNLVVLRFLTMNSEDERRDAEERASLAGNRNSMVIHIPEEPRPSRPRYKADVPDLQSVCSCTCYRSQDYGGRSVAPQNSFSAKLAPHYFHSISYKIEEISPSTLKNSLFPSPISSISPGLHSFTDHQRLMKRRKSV
# KCNQ1 inh valid = confirmation of human KCNQ1 potassium channel inhibitors; shares compounds with KCNQ1 inh; KCNQ1 cell line, FluxOR thallium flux fluorescence; inhibition, % at 10 µM; 93% of 1,600 active;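 active = primary screen active, with duplicate mean exceeding buffer control mean plus 3 SD of buffer wells, cut at about 28% in these data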;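 note: 0% = buffer control ratio and 100% = XE991 inhibitor control ratio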
# CHO KCNQ1 ctr = counter-screen for KCNQ1 inhibitors: effect in parental CHO cells | shares compounds with KCNQ1 inh | parental CHO-K1, FluxOR thallium flux fluorescence ratio; hits give low values; zero means no signal rise above baseline | fluorescence ratio (Tl flux) at 10 µM | 21% of 1,600 active | AID 588366;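 active = mean of duplicate thallium-flux fluorescence ratios in parental host cells more than 5 SD below the buffer control mean, cut at about 0.38 in these data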;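 note: ratio is peak minus minimum fluorescence divided by baseline fluorescence; actives read low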
# KCNQ1 ephys val = blocks human KCNQ1 current in automated patch clamp. KCNQ1-CHO cells. 20% of 490 active. shares compounds with KCNQ1 inh. calls only at 10 µM;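 active = KCNQ1 current drop exceeding 3 SD of negative control wells, seen in both duplicate runs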;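 note: steady state current during a 2 s step from -80 to +40 mV; negative values mean current inhibition and positive values mean potentiation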
# KCNQ2 inh = rat KCNQ2 inhibition in KCNQ1 inhibitor specificity screen; shares compounds with KCNQ1 inh; KCNQ2 cells, FluxOR thallium flux fluorescence; inhibition, % at 10 µM; 71% of 1,600 active; AID 651746;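 active = mean percent inhibition of the KCNQ2 thallium signal more than 5 SD above the buffer-only control wells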;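 note: KCNQ2 expressed in CHO cells; 0% = buffer control wells and 100% = XE-991 inhibitor control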
# KCNQ1-KCNE1 inh = KCNQ1 inhibitor that also blocks human KCNQ1/KCNE1 channel | 77% of 1,600 active | KCNQ1/KCNE1 cells, FluxOR thallium flux fluorescence | shares compounds with KCNQ1 inh | inhibition, % at 10 µM;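 active = mean percent inhibition of duplicate wells above the buffer-only control mean plus 3 SD of those controls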;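 note: 0% = buffer only wells and 100% = XE-991 inhibitor control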
# * = called active by the depositor; i = inactive; nt = not tested or not shown; + = active, no number.
SMILES,hERG protect,KCC2 mod,KCNQ1 inh,KCNK3 block,KCNQ1 act,KCNK9 block,KCNQ1 inh valid,CHO KCNQ1 ctr,KCNQ2 inh,KCNQ1-KCNE1 inh,others
Cc1cccc(OCCC(=O)OCC(=O)Nc2c(C)nn(-c3ccccc3)c2C)c1,-19.8,nt,10*,i,i,i,32.5*,0.469,64.3%*,35.5%*,
O=C(COC(=O)C1CCN(c2ccc(C(F)(F)F)cn2)CC1)c1cccc(Br)c1,-16.1,nt,i,i,i,i,nt,nt,nt,nt,
O=C(COC(=O)CNC(=O)c1ccc(F)cc1)NC1CCCc2ccccc21 (stereo not drawn),nt,nt,nt,i,nt,nt,nt,nt,nt,nt,
Cc1cc(C)c(-c2cc(NC(=O)COC(=O)c3ccc(NC(=O)CC#N)cc3)n(-c3ccccc3)n2)cc1C,-8.6,nt,6*,i,i,i,156.0*,0.471,64.0%*,137.0%*,KCNQ1 ephys val=i
Cc1cc(NC2CCCCC2)nc(NCc2ccccc2)n1,-36.2,-0.707,14*,i,i,i,182.5*,0.317*,120.3%*,168.5%*,
O=C(N/N=C/c1ccc(O)c(Br)c1)c1cc2c(ccc3ccccc32)o1,-3.9,nt,i,i,i,i,nt,nt,nt,nt,
Oc1ccc(/C=N/N(c2ccccc2)c2ccccc2)c(O)c1O,-37.4,nt,i,i,i,i,nt,nt,nt,nt,
CC(=O)c1ccc([C@H]2C[C@@]34CN(C(=O)OC(C)(C)C)S(=O)(=O)[C@H]3C[C@H]2O4)cc1,-5.9,-0.0223,i,i,i,i,nt,nt,nt,nt,
COc1cccc(NC(=O)COc2cc(O)c3c(c2)OC(C)(C)CC3=O)c1,-13.4,nt,7*,i,i,i,49.0*,0.443,78.3%*,69.5%*,
COc1ccc(OC)c(-c2c3c([nH]c(=S)c2C#N)CCCC3)c1,-11.1,2.86,i,i,i,i,nt,nt,nt,nt,
Cc1ccc(C)c(NC(=O)c2cc(-c3cccnc3)nc3ccccc23)c1,-4.9,0.772,7*,i,i,i,61.5*,0.467,97.0%*,43.5%*,
CCS(=O)(=O)c1ncc(Cl)c(C(=O)Nc2ccccc2OC)n1,-10.2,nt,11*,i,i,i,73.0*,0.383,63.3%*,66.5%*,
COc1cccc(C2C(=O)N(C3CCCCC3)CC(=O)N2Cc2ccc(F)cc2)c1 (stereo not drawn),-19.1,0.892,6*,i,i,i,54.0*,0.453,92.7%*,41.5%*,
Cc1ccc(S(=O)(=O)N2CCCc3cc(NC(=O)c4c(F)cccc4F)ccc32)cc1,-6.8,nt,7*,i,i,i,66.5*,0.438,85.3%*,100.5%*,
Cc1cccc2[nH]c3c(N4CC=C(c5ccc(F)cc5)CC4)ncnc3c12,-14.4,-0.254,14*,i,i,i,162.0*,0.33*,133.7%*,+,
CCN(CC)S(=O)(=O)c1ccc(C(=O)N2CCN(CCN3C(=O)c4cccc5cccc(c45)C3=O)CC2)cc1,0.1,0.371,i,nt,i,i,nt,nt,nt,nt,
Cc1ccc(NC(=O)C(NC2CCCc3ccccc32)c2ccccc2)cc1Cl (stereo not drawn),-6.9,-0.296,6*,i,i,i,66.0*,0.362*,100.0%*,99.0%*,
COc1ccc(N(CC(=O)NC2CC3CCC2C3)S(=O)(=O)c2ccccc2)cc1Cl (stereo not drawn),-1.0,nt,7*,i,i,i,113.5*,0.418,i,125.5%*,KCNQ1 ephys val=+
Cc1cccc(C)c1NC(=O)CNC(=O)CCC(=O)N1CCOCC1,-4.9,nt,i,i,i,i,nt,nt,nt,nt,
CCCc1cc(NCc2ccccn2)n2nc(C)c(-c3ccccc3)c2n1,-16.3,-0.706,8*,i,i,i,55.5*,0.419,108.3%*,83.5%*,
CCOC(=O)C1=C(Cc2ccc(C)cc2)C(=O)c2ccccc2C1=O,2.9,0.0102,i,nt,i,i,nt,nt,nt,nt,
CC(C)C(=O)NC(=S)Nc1ccc(S(=O)(=O)N(C)Cc2ccccc2)cc1,-8.9,-1.56,11*,i,i,i,117.0*,0.42,104.0%*,195.5%*,KCNQ1 ephys val=i
CCOc1ccc(-c2nn(-c3ccccc3)cc2/C=C2\SC(=S)N(Cc3ccco3)C2=O)cc1,-8.3,1.8,i,i,i,i,nt,nt,nt,nt,
NNC(=S)Nc1ccccc1Cl,-12.8,0.286,i,i,i,i,nt,nt,nt,nt,
O=C(CCN1CCOCC1)c1ccc2c(c1)OCCO2,-15.0,0.219,8*,i,i,i,63.5*,0.358*,i,60.0%*,
SMILES,hERG protect,KCC2 mod,KCNQ1 inh,KCNK3 block,KCNQ1 act,KCNK9 block,KCNQ1 inh valid,CHO KCNQ1 ctr,KCNQ2 inh,KCNQ1-KCNE1 inh,others
O=C(CCC1CCCC1)Nc1cc(C(F)(F)F)ccc1N1CCOCC1,-10.8,nt,i,i,i,i,nt,nt,nt,nt,
O=C(c1cc(-c2ccc(Cl)cc2)n(-c2cc(Cl)ccc2Cl)n1)N1CCOCC1,-7.2,nt,7*,i,i,i,61.5*,0.477,81.3%*,86.0%*,
Cc1ccc(C(CCN(Cc2ccccc2)C(=O)c2ccco2)c2ccco2)cc1 (stereo not drawn),-32.7,-0.418,i,i,i,i,nt,nt,nt,nt,
Cc1ccc(NC(=O)c2cc(S(=O)(=O)N3CCC4(CC3)OCCO4)ccc2F)cc1,-9.3,nt,i,i,i,i,nt,nt,nt,nt,
O=C(CSc1nnc2n1CCCN2C(=S)Nc1ccc(Cl)cc1)c1ccccc1,-20.1,0.936,9*,i,i,i,102.5*,0.525,i,70.0%*,KCNQ1 ephys val=i
CCN(CC)C(=O)C1c2ccccc2Oc2ccccc21,-22.7,nt,16*,i,i,i,0.0,0.478,77.3%*,71.0%*,
O=C(Nc1ccccc1N1CCCCC1)c1ccc([N+](=O)[O-])o1,nt,nt,nt,i,nt,nt,nt,nt,nt,nt,
Cc1csc(NC(=O)C(Cc2ccccc2)n2cccc2)n1 (stereo not drawn),-18.0,1.59,13*,i,i,i,54.5*,0.448,61.7%*,86.0%*,
